Measurements: article PMC8020290 (Journal of Ginseng Research, 2020)
Like-named read-outs stand apart in the source and are kept apart here. Marks after values point to notes of the source that are not given here.

Columns and labels:
[1] = assay type: in vivo, Sprague Dawley rats; settings: for AUC: 0 to 48 h; for AUC / Cmax / half-life / Tmax / T1/2: plasma after intragastric ginsenoside Rb1 100 mg/kg, mean ± SE; for AUC increase compared with the control group: after intragastric ginsenoside Rb1 100 mg/kg
How it was run: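 Male SD rats (200 ± 20 g, n = 8/group) were gavaged daily for two weeks with prebiotic fibre at 1.0 g/d/rat, or sterile water (10 ml/kg). After an overnight fast, test compound was given intragastrically at 100 mg/kg. Ophthalmic plexus blood was drawn at 0.25–48 h. Plasma was acetone-precipitated with a saikosaponin A internal standard and run on positive-mode UPLC-ESI-QqQ-MS/MS. AUC0–48h came from non-compartmental analysis, mean ± SE, ANOVA/Bonferroni.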

[2] = cited from earlier work
intestinal microflora = settings: after colimycin 20 mg/kg/day; decreased from 22.1 ± 1.2%; cited from earlier work
[3] = FOS group (1.0 g/d/rat, two weeks)
[4] = Fibersol-2 group (1.0 g/d/rat, two weeks)
[5] = GOS group (1.0 g/d/rat, two weeks)
[6] = Sprague-Dawley, rat, plasma, po, 100 mg/kg, Cmax, FOS group (1.0 g/d/rat, two weeks)
[7] = Sprague-Dawley, rat, plasma, po, 100 mg/kg, Cmax, Fibersol-2 group (1.0 g/d/rat, two weeks)
[8] = Sprague-Dawley, rat, plasma, po, 100 mg/kg, Cmax, GOS group (1.0 g/d/rat, two weeks)
[9] = Sprague-Dawley, rat, plasma, po, 100 mg/kg, T1/2, FOS group (1.0 g/d/rat, two weeks)
[10] = Sprague-Dawley, rat, plasma, po, 100 mg/kg, T1/2, Fibersol-2 group (1.0 g/d/rat, two weeks)
[11] = Sprague-Dawley, rat, plasma, po, 100 mg/kg, T1/2, GOS group (1.0 g/d/rat, two weeks)
[12] = Sprague-Dawley, rat, plasma, po, 100 mg/kg, Tmax, FOS group (1.0 g/d/rat, two weeks)
[13] = Sprague-Dawley, rat, plasma, po, 100 mg/kg, Tmax, Fibersol-2 group (1.0 g/d/rat, two weeks)
[14] = Sprague-Dawley, rat, plasma, po, 100 mg/kg, Tmax, GOS group (1.0 g/d/rat, two weeks)

AUC [1, 3] | AUC [1, 4] | AUC [1, 5] | AUC increase compared with the control group ([1]; FOS intervention) | AUC increase compared with the control group ([1]; GOS intervention) | Cmax [1, 6] | Cmax [1, 7] | Cmax [1, 8] | half-life [1, 9] | half-life [1, 10] | half-life [1, 11] | Tmax [1, 12] | Tmax [1, 13] | Tmax [1, 14] | AUC increase compared with the control group ([1]; fibersol-2 intervention) | Compound | oral bioavailability [2] | further results
1616.98 ± 321.59^b ng/ml∗h | 1754.98 ± 335.76^b ng/ml∗h | 1479.93 ± 381.35^b ng/ml∗h | 1.91 times | 1.74 times | 110 ± 25.1 ng/mL | 145 ± 67.2 ng/mL | 156 ± 39 ng/mL | 15.2 ± 5.17 h | 10.3 ± 3.79 h | 18.6 ± 18 h | 7.6 ± 0.89 h | 7.6 ± 1.67 h | 6.4 ± 0.89 h | 2.06 times | CC(C)=CCC[C@](C)(O[C@@H]1O[C@H](CO)[C@@H](O)[C@H](O)[C@H]1O)[C@H]1CC[C@]2(C)[C@@H]1[C@H](O)C[C@@H]1[C@@]3(C)CC[C@H](O[C@@H]4O[C@H](CO)[C@@H](O)[C@H](O)[C@H]4O[C@@H]4O[C@H](CO)[C@@H](O)[C@H](O)[C@H]4O)C(C)(C)[C@@H]3CC[C@]12C [Rd, ginsenoside Rd] | – | –
34494.77 ± 8770.73^bc ng/ml∗h | 42110.46 ± 6452.33^c ng/ml∗h | 30813.79 ± 3334.99^b ng/ml∗h | 2.52 times | 2.25 times | 1530 ± 343 ng/mL | 3880 ± 2370 ng/mL | 1210 ± 126 ng/mL | 19.4 ± 4.44 h | 24.2 ± 4.81 h | 19.7 ± 2.06 h | 6.3 ± 2.82 h | 1 ± 1.12 h | 3.2 ± 3.55 h | 3.07 times | CC(C)=CCC[C@](C)(O[C@@H]1O[C@H](CO[C@@H]2O[C@H](CO)[C@@H](O)[C@H](O)[C@H]2O)[C@@H](O)[C@H](O)[C@H]1O)[C@H]1CC[C@]2(C)[C@@H]1[C@H](O)C[C@@H]1[C@@]3(C)CC[C@H](O[C@@H]4O[C@H](CO)[C@@H](O)[C@H](O)[C@H]4O[C@@H]4O[C@H](CO)[C@@H](O)[C@H](O)[C@H]4O)C(C)(C)[C@@H]3CC[C@]12C [Rb1, ginsenoside Rb1] | 0.28–1.18% | –

The remaining lines, values behind:

Compound | AUC [1, 3] | AUC [1, 4] | AUC [1, 5] | AUC increase compared with the control group ([1]; FOS intervention) | AUC increase compared with the control group ([1]; GOS intervention) | Cmax [1, 6] | Cmax [1, 7] | Cmax [1, 8] | half-life [1, 9] | half-life [1, 10] | half-life [1, 11] | Tmax [1, 12] | Tmax [1, 13] | Tmax [1, 14] | AUC increase compared with the control group ([1]; fibersol-2 intervention) | oral bioavailability [2] | further results
CC(C)=CCC[C@](C)(O[C@@H]1O[C@H](CO)[C@@H](O)[C@H](O)[C@H]1O)[C@H]1CC[C@]2(C)[C@@H]1[C@H](O)C[C@@H]1[C@@]3(C)CC[C@H](O)C(C)(C)[C@@H]3CC[C@]12C [CK, 20-O-β-D-glucopyranosyl-20(S)-protopanaxadiol] | 1056.88 ± 173.22^ab ng/ml∗h | 1251.99 ± 740.67^b ng/ml∗h | 1434.71 ± 415.30^b ng/ml∗h | – | 2.42 times | – | – | – | – | – | – | – | – | – | 2.11 times | 1.8–35.0% | Cmax [1, 3]: 42.94 ± 12.08^a ng/ml; T1/2 [1, 3]: 92.12 ± 158.19^a h; Tmax [1, 3]: 24.80 ± 15.60^b h; Cmax [1, 4]: 53.38 ± 25.17^a ng/ml; T1/2 [1, 4]: 50.86 ± 65.79^a h; Tmax [1, 4]: 29.00 ± 19.72^b h; Cmax [1, 5]: 57.46 ± 7.17^a ng/ml; T1/2 [1, 5]: 77.35 ± 129.14^a h; Tmax [1, 5]: 15.30 ± 11.98^ab h
CC(C)=CCC[C@](C)(O[C@@H]1O[C@H](CO)[C@@H](O)[C@H](O)[C@H]1O)[C@H]1CC[C@]2(C)[C@@H]1[C@H](O)C[C@@H]1[C@@]3(C)CC[C@H](O[C@@H]4O[C@H](CO)[C@@H](O)[C@H](O)[C@H]4O)C(C)(C)[C@@H]3CC[C@]12C [F2, ginsenoside F2] | 200.38 ± 41.50^b ng/ml∗h | 153.78 ± 36.00^ab ng/ml∗h | 121.97 ± 29.35^a ng/ml∗h | 1.94 times | – | 15.2 ± 2.49 ng/mL | 35.3 ± 18.3 ng/mL | 11.4 ± 3.44 ng/mL | 23.2 ± 37.8 h | 2.67 ± 0.95 h | 4.52 ± 3.73 h | 8 ± 1.41 h | 6.8 ± 1.09 h | 7.6 ± 1.67 h | – | – | –
colimycin | – | – | – | – | – | – | – | – | – | – | – | – | – | – | – | – | ginsenoside Rb1-hydrolysing activity by intestinal microflora (intestinal microflora): 4.7 ± 2.7%
